ChEMBL document CHEMBL1129431, “Derivatives of (R)- and (S)-5-fluoro-8-hydroxy-2-(dipropylamino)tetralin: synthesis and interactions with 5-HT1A receptors” (J Med Chem, 1996)

Assays:
[1] = biological target: T1, 5-hydroxytryptamine receptor 1A (Rattus norvegicus) (UniProt P19327); experiment: Effect on 5-hydroxytryptamine 1A receptor mediated inhibition of VIP-stimulated cAMP production at dose of 1 uM; type: functional; details: values are per cent of control
T1 sequence (whole entry): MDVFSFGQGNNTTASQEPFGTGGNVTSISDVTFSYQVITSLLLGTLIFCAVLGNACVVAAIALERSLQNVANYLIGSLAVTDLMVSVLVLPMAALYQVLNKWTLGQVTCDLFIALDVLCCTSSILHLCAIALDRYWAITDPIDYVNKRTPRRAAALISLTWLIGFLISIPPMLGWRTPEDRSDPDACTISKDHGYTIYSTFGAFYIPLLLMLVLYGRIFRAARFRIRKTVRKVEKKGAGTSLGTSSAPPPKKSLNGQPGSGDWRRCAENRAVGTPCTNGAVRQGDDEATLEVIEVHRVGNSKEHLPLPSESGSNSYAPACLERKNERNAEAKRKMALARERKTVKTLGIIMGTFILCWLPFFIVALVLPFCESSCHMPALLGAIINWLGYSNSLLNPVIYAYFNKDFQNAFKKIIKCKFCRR
Summary of the method: (§1)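 GH4ZD10 cells expressing rat 5-HT1A receptors were detached with EBSS plus 1 mM EDTA and resuspended to ~1×10^7 cells/mL in Ham's F10 with 0.01% ascorbic acid and 0.1 mM IBMX. After 1 h preincubation at 37 °C they were diluted to 0.8-1.5×10^6 cells/mL, then incubated 20 min at 37 °C with VIP (39 nM final) plus compound, alone or with 5-HT, in duplicate. The reaction was stopped by boiling. cAMP was measured in triplicate by protein-binding assay and expressed as % of the VIP-stimulated response.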

[2] = biological target: T1, 5-hydroxytryptamine receptor 1A (Rattus norvegicus); experiment: Effect on 5-hydroxytryptamine 1A receptor mediated inhibition of VIP-stimulated cAMP production at dose of 50 uM; type: functional; details: values are per cent of control
Summary of the method: (§2)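 GH4ZD10 cells expressing rat 5-HT1A receptors, detached with EDTA-supplemented Ca/Mg-free EBSS and resuspended in Ham's F10 with 0.01% ascorbic acid and 0.1 mM IBMX. Preincubated 1 h at 37 °C, then 0.8-1.5×10^6 cells/mL incubated 20 min at 37 °C with VIP (39 nM final) plus compounds. Duplicate samples stopped by boiling. cAMP measured in triplicate by protein-binding assay. Results are given as % of the VIP-stimulated response.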

[3] = biological target: T2, 5-hydroxytryptamine receptor 1A (Rattus norvegicus, UniProt P19327); experiment: Binding affinity against rat hippocampal 5-hydroxytryptamine 1A (5-HT1A) receptor determined using [3H]8-OH-DPAT as radioligand; type: tissue-based, Hippocampus
T2 sequence (P19327 whole entry): T1 sequence (whole entry)

[4] = biological target: T1, 5-hydroxytryptamine receptor 1A (Rattus norvegicus); details: 0.05 uM
[5] = biological target: T1, 5-hydroxytryptamine receptor 1A (Rattus norvegicus); experiment: Effect on 5-hydroxytryptamine 1A receptor mediated inhibition of VIP-stimulated cAMP production at dose of 1 uM+ 50 uM 5-HT.; type: functional; details: values are per cent of control; summary of the method: as §2
[6] = biological target: T1, 5-hydroxytryptamine receptor 1A (Rattus norvegicus); experiment: Effect on 5-hydroxytryptamine 1A receptor mediated inhibition of VIP-stimulated cAMP production at dose of 0.1 uM + 1 uM 5-HT.; type: functional; details: values are per cent of control; summary of the method: as §1
[7] = biological target: T1, 5-hydroxytryptamine receptor 1A (Rattus norvegicus); experiment: Effect on 5-hydroxytryptamine 1A receptor mediated inhibition of VIP-stimulated cAMP production at dose of 10 uM+ 10 uM 5-HT.; type: functional; details: values are per cent of control; summary of the method: as §2
[8] = biological target: T1, 5-hydroxytryptamine receptor 1A (Rattus norvegicus); experiment: Effect on 5-hydroxytryptamine 1A receptor mediated inhibition of VIP-stimulated cAMP production at dose of 50 uM+ 50 uM 5-HT.; type: functional; details: values are per cent of control; summary of the method: as §2
[9] = biological target: T1, 5-hydroxytryptamine receptor 1A (Rattus norvegicus); experiment: Effect on 5-hydroxytryptamine 1A receptor mediated inhibition of VIP-stimulated cAMP production at dose of 10 uM; type: functional; details: values are per cent of control; summary of the method: as §1
[10] = biological target: T1, 5-hydroxytryptamine receptor 1A (Rattus norvegicus); experiment: Effect on 5-hydroxytryptamine 1A receptor mediated inhibition of VIP-stimulated cAMP production at dose of 1 uM+ 1 uM 5-HT.; type: functional; details: values are per cent of control; summary of the method: as §2
[11] = biological target: T1, 5-hydroxytryptamine receptor 1A (Rattus norvegicus); experiment: Effect on 5-hydroxytryptamine 1A receptor mediated inhibition of VIP-stimulated cAMP production at dose of 0.05 uM; type: functional; details: values are per cent of control; summary of the method: as §2

response, % of control [1]	response, % of control [2]	Ki [3]	response, % of control [4]	response, % of control [5]	response, % of control [6]	response, % of control [7]	response, % of control [8]	response, % of control [9]	response, % of control [10]	response, % of control [11]	Structure (SMILES)
79%	39%	4.9 nM	87%	41%	50%	–	–	–	–	–	CCCN(CCCCN1C(=O)CC2(CCCC2)CC1=O)[C@H]1CCc2c(F)ccc(OC)c2C1
97%	93%	13.9 nM	–	–	70%	102%	91%	109%	91%	104%	CCCN(CCCCN1C(=O)CC2(CCCC2)CC1=O)[C@H]1CCc2c(F)ccc(C(C)=O)c2C1
